In brackets after ≈: the same amount, converted by molar mass.

Here are results for 23 compounds from ChEMBL document CHEMBL2384967, “Benzimidazole-based antibacterial agents against Francisella tularensis” (Bioorg Med Chem, 2013).

Assay [1] relates to Francisella tularensis. Briefly: Antibacterial activity against Francisella tularensis LVS infected in mouse RAW 264.7 macrophages assessed as log reduction in CFU at 2 to 50 ug/ml after 18 hrs relative to control. It is filed as functional.
Assay [2] has as its system Francisella tularensis. Briefly: Antibacterial activity against Francisella tularensis LVS infected in mouse RAW 264.7 macrophages after 18 hrs. It is filed as functional.
For a further assay, the system named is Vero. Briefly: Cytotoxicity against african green monkey vero cells after 3 days. It is filed as cell-based. The conditions noted are these: Chlorocebus sabaeus, 72 h. Put shortly: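 Vero cells grown in L15 medium without CO2, 1.25×10^5 per well. Triplicate 2-fold drug dilutions from 200 µg/mL, with resazurin at a final 25 µg/mL, for 3 days at 37 °C. LD is the lowest concentration that inhibits growth, with no resazurin reduction.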

The test system of assay [3] is Francisella tularensis. Briefly: Antibacterial activity against Francisella tularensis LVS after 18 hrs by Microplate Alamar Blue assay. In kind it is functional. In general terms: Resazurin is reduced to fluorescent resorufin, in cell work by metabolically active cells.
Assay [4] concerns Francisella tularensis. Briefly: Antibacterial activity against Francisella tularensis LVS at 1 ug/ml by Microplate Alamar Blue assay. It is filed as functional. To be noted: read-out: GI.
For assay [5], the system named is Francisella tularensis. Briefly: Antibacterial activity against Francisella tularensis LVS at 0.2 ug/ml by Microplate Alamar Blue assay. In kind it is functional. The conditions noted are these: read-out: GI.

A word on the IC50: it is the concentration that inhibits the measured activity by half. One may read the MIC90 as an inhibitory concentration at the 90% level, which refers to growth in some studies and to a panel of isolates in others. For the compound `O=C(Nc1cc2nc(-c3cccs3)[nH]c2cc1N1CCCCC1)OCc1ccccc1`, the FC in the assay on Francisella tularensis [1] worked out at 2. Also, the Activity entry with Francisella tularensis [2] is “Dose-dependent effect”. The compound also gave an IC50 with Vero greater than 200 µg/mL. The same compound registered an MIC90 in the assay with Francisella tularensis [3] of 0.98 µg/mL (≈ 2.27 µM). Moreover, the inhibition of growth at 1 µg/mL in the assay on Francisella tularensis [4] was greater than 90%.
Taken in the same sequence, the figures for `COc1ccccc1C(=O)Nc1cc2nc(-c3ccco3)[nH]c2cc1N1CCCCC1` were 2, “Dose-dependent effect”, greater than 200 µg/mL, 2.1 µg/mL (≈ 5.04 µM) and greater than 90%.
`CCOC(=O)Nc1cc(NC(=O)c2ccc(F)cc2)c2[nH]c(-c3ccco3)nc2c1` displayed an IC50 with Vero greater than 200 µg/mL. Moreover, the MIC90 in the assay on Francisella tularensis [3] turned out to be 2.8 µg/mL (≈ 6.86 µM). Besides, the inhibition of growth at 1 µg/mL with Francisella tularensis [4] was greater than 90%. For the same compound, the inhibition of growth at 0.2 µg/mL in the assay with Francisella tularensis [5] came to 40%.
Turning to `CCN(CC)c1cc2[nH]c(-c3ccccc3OC)nc2cc1NC(=O)c1ccccc1OC`, in the assay on Vero, the half-inhibitory concentration (IC50) is greater than 200 µg/mL. The same compound showed an MIC90 against Francisella tularensis [3] of 4.85 µg/mL (≈ 10.9 µM). Moreover, in the assay with Francisella tularensis [4], the inhibition of growth at 1 µg/mL was greater than 90%.
Taken in the same sequence, the figures for `COc1ccccc1C(=O)Nc1cc2nc(-c3cccs3)[nH]c2cc1N1CCCCC1` were greater than 200 µg/mL, 1.6 µg/mL (≈ 3.7 µM) and greater than 90%.
For `CCOC(=O)Nc1cc(NC(=O)C2CCCCC2)c2[nH]c(-c3ccc(C(=O)OC)cc3)nc2c1`, the IC50 with Vero was greater than 200 µg/mL. The MIC90 in the assay with Francisella tularensis [3] is 1.5 µg/mL (≈ 3.23 µM). Also, in the assay with Francisella tularensis [4], the inhibition of growth at 1 µg/mL is greater than 90%. Besides, in the assay with Francisella tularensis [5], the inhibition of growth at 0.2 µg/mL turned out to be 40%.
In turn, `O=C(Nc1cc2nc(C3CCCCC3)[nH]c2cc1N1CCCC1)C1CC1` yielded a concentration for half-maximal inhibition (IC50) with Vero greater than 200 µg/mL. The compound also registered an MIC90 in the assay on Francisella tularensis [3] of 2.1 µg/mL (≈ 5.96 µM). Further, in the assay on Francisella tularensis [4], the inhibition of growth at 1 µg/mL was greater than 90%.
The compound `CCOC(=O)Nc1cc(NC(=O)c2ccccc2)c2[nH]c(-c3ccc(Br)cc3)nc2c1` came in with an IC50 with Vero greater than 200 µg/mL. This compound also displayed an MIC90 in the assay on Francisella tularensis [3] of 0.48 µg/mL (≈ 1 µM). Also, the inhibition of growth at 1 µg/mL with Francisella tularensis [4] is greater than 90%.
On to `CCOC(=O)Nc1cc(NC(=O)c2ccc(OC)cc2)c2[nH]c(-c3ccc(C(=O)OC)cc3)nc2c1`, for which the 50% inhibitory concentration (IC50) in the assay on Vero was greater than 200 µg/mL. Also, in the assay with Francisella tularensis [4], the inhibition of growth at 1 µg/mL was greater than 90%. In addition, the inhibition of growth at 0.2 µg/mL in the assay with Francisella tularensis [5] amounted to 40%.
In the assay with Vero, `CCOC(=O)Nc1cc(NC(=O)c2ccccc2)c2[nH]c(-c3ccco3)nc2c1` displayed an IC50 greater than 200 µg/mL. Further, the MIC90 in the assay on Francisella tularensis [3] came to 3.8 µg/mL (≈ 9.73 µM). Further, the inhibition of growth at 1 µg/mL in the assay on Francisella tularensis [4] was greater than 90%. Also, the inhibition of growth at 0.2 µg/mL in the assay with Francisella tularensis [5] came out at 40%.
In turn, `CCN(CC)c1cc2[nH]c(-c3ccccc3)nc2cc1NC(=O)c1ccc(C)cc1` displayed an IC50 with Vero greater than 200 µg/mL. Moreover, in the assay with Francisella tularensis [3], the MIC90 was determined as 12.9 µg/mL (≈ 32.4 µM). Also, in the assay with Francisella tularensis [4], the inhibition of growth at 1 µg/mL was greater than 90%. The inhibition of growth at 0.2 µg/mL in the assay on Francisella tularensis [5] worked out at 40%.
For `CCN(CCN(C)C)c1cc2[nH]c(C3CCCCC3)nc2cc1NS(=O)(=O)c1ccccc1`, the IC50 in the assay with Vero was greater than 200 µg/mL. In addition, in the assay with Francisella tularensis [3], the MIC90 amounted to 35.8 µg/mL (≈ 76.2 µM). For the same compound, in the assay with Francisella tularensis [4], the inhibition of growth at 1 µg/mL was greater than 90%.
In the assay with Vero, `CCOC(=O)Nc1cc(NC(=O)c2ccccc2)c2[nH]c(-c3ccc(C(=O)OC)cc3)nc2c1` displayed an IC50 of 650 µg/mL (≈ 1420 µM). For the same compound, in the assay on Francisella tularensis [4], the inhibition of growth at 1 µg/mL was greater than 90%. In addition, the inhibition of growth at 0.2 µg/mL with Francisella tularensis [5] turned out to be 40%.
As for `CN(C)CCN(C)c1cc2[nH]c(C3CCCCC3)nc2cc1NS(=O)(=O)c1ccccc1`, the half-inhibitory concentration (IC50) in the assay with Vero was greater than 200 µg/mL. In the assay on Francisella tularensis [3], this compound came in with an MIC90 of 48.6 µg/mL (≈ 107 µM). In addition, the inhibition of growth at 1 µg/mL in the assay with Francisella tularensis [4] was greater than 90%.
`CCN(CC)c1cc2[nH]c(-c3ccc(C)cc3)nc2cc1NC(=O)C1CCC1` came in with a half-inhibitory concentration (IC50) with Vero greater than 200 µg/mL. The compound further showed an MIC90 against Francisella tularensis [3] of 1.16 µg/mL (≈ 3.08 µM). Further, the inhibition of growth at 1 µg/mL in the assay on Francisella tularensis [4] is greater than 90%. Besides, the inhibition of growth at 0.2 µg/mL with Francisella tularensis [5] amounted to 40%.
On to `CCOC(=O)Nc1cc(NC(=O)c2ccccc2OC)c2[nH]c(-c3ccc(Br)cc3)nc2c1`, for which the half-inhibitory concentration (IC50) in the assay on Vero was greater than 200 µg/mL. In the assay on Francisella tularensis [3], this compound returned an MIC90 of 1.4 µg/mL (≈ 2.75 µM). In addition, the inhibition of growth at 1 µg/mL with Francisella tularensis [4] is greater than 90%.
For the compound `CCN(CC)c1cc2[nH]c(-c3ccccc3OC)nc2cc1NC(=O)C1CCC1`, in the assay on Vero, the half-inhibitory concentration (IC50) was greater than 200 µg/mL. Further, the MIC90 against Francisella tularensis [3] worked out at 7.59 µg/mL (≈ 19.3 µM). In addition, the inhibition of growth at 1 µg/mL in the assay on Francisella tularensis [4] was greater than 90%.
For `CCN(CC)c1cc2[nH]c(-c3ccc(F)cc3)nc2cc1NC(=O)C1CCC1`, the half-maximal inhibitory concentration (IC50) in the assay with Vero was greater than 200 µg/mL. This compound came in with an MIC90 against Francisella tularensis [3] of 4.84 µg/mL (≈ 12.7 µM). The inhibition of growth at 1 µg/mL in the assay on Francisella tularensis [4] was greater than 90%.
`O=C(Nc1cc2nc(-c3ccco3)[nH]c2cc1N1CCCCC1)c1cccc2ccccc12`: the FC in the assay on Francisella tularensis [1] turned out to be 2. For the same compound, the Activity result in the assay on Francisella tularensis [2] was “Dose-dependent effect”. The IC50 in the assay with Vero was greater than 200 µg/mL. Also, the MIC90 in the assay on Francisella tularensis [3] is 2.4 µg/mL (≈ 5.5 µM). In addition, the inhibition of growth at 1 µg/mL with Francisella tularensis [4] was greater than 90%.
For `CCOC(=O)Nc1cc(N)c2[nH]c(-c3ccc(Br)cc3)nc2c1`, in the assay on Vero, the IC50 was greater than 200 µg/mL. The compound also gave an MIC90 with Francisella tularensis [3] of 2.99 µg/mL (≈ 7.97 µM). Further, in the assay on Francisella tularensis [4], the inhibition of growth at 1 µg/mL is greater than 90%.
On the same counts, the results for `CCOC(=O)Nc1cc(N)c2[nH]c(-c3cc(C)cc(C)c3)nc2c1` are greater than 200 µg/mL, 4.33 µg/mL (≈ 13.3 µM) and greater than 90%.
`CC(C)(C)OC(=O)Nc1cc(NC(=O)OCc2ccccc2)c2[nH]c(-c3ccccc3)nc2c1` showed a half-maximal inhibitory concentration (IC50) in the assay with Vero greater than 200 µg/mL. The MIC90 in the assay with Francisella tularensis [3] amounted to 0.35 µg/mL (≈ 0.763 µM). In addition, the inhibition of growth at 1 µg/mL with Francisella tularensis [4] was greater than 90%.
With `CCOC(=O)Nc1cc(NC(=O)C2CCCC2)c2[nH]c(-c3ccc(Br)cc3)nc2c1`, in the assay on Vero, the IC50 is greater than 200 µg/mL. For the same compound, the MIC90 against Francisella tularensis [3] came out at 0.75 µg/mL (≈ 1.59 µM). In addition, in the assay on Francisella tularensis [4], the inhibition of growth at 1 µg/mL was greater than 90%.
